The source made the active and inactive calls. The calls are words filed in the database; no cut-off is given here.
How the values were obtained:
NCI-H929 [1] = assay: Synergistic activity against human NCI-H929 cells assessed as combination index […] at 0.5 uM incubated for 48 hrs by […]; assay type: functional
How it was run: (§1)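 Cells were exposed to the EZH2/EZH1 inhibitor (UNC1999 or GSK126) for 72 h in total, with the Akt inhibitor added for the last 48 h. Viability was read by MTS assay relative to untreated control cells, in triplicate. The combination index for each dose pair came from isobologram analysis.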

MM1.S [2] = assay: Upregulation of BIM mRNA expression in human MM1.S cells at 1 micromol/L after 24 hrs by qRT-PCR analysis; assay type: functional, cell-based; details: dose 1.0 µmol/L
OPM-2/BTZ [3] = assay: Upregulation of p27 protein expression in human OPM-2/BTZ cells incubated at 0.3 to 3 micromol/L for 48 hrs by Western blot analysis; assay type: functional, cell-based; details: dose 0.3-3 µmol/L
OPM-2 [4] = assay: Synergistic activity against human OPM-2 cells assessed as combination index preincubated in presence of 1.25 uM UNC1999 for 72 hrs followed by compound addition at 1.25 uM incubated for 48 hrs by MTT assay; assay type: functional
OPM-2 [5] = assay: Synergistic activity against human OPM-2 cells assessed as combination index preincubated in presence of 2.5 uM GSK126 for 72 hrs followed by compound addition at 5 uM incubated for 48 hrs by MTT assay; assay type: functional
OPM-2 [6] = assay: Synergistic activity against human OPM-2 cells assessed as combination index preincubated in presence of 5 uM GSK126 for 72 hrs followed by compound addition at 2.5 uM incubated for 48 hrs by MTT assay; assay type: functional
MM1.S [7] = assay: Cytotoxicity against human MM1.S cells transduced with EZH1 assessed as enhanced sensitivity at 0.156 to 2.5 micromol/L 48 hrs by MTS assay; assay type: functional, cell-based; details: dose 0.156-2.5 µmol/L
How it was run: (§2)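 MM.1S or H929 cells transduced with lentiviral shRNA against EZH1 or against luciferase (shLuc control), then given TAS-117 at the indicated doses for 48 h. Viability by MTS relative to untreated control; mean ± SD of triplicates; compared with shLuc.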

NCI-H929 [8] = assay: Induction of apoptosis in human NCI-H929 cells assessed as necrotic cells at 2 micromol/L incubated for 12 hrs by annexin V/PI staining based flow cytometry (reference value: 2.61%); assay type: functional; details: dose 2 µmol/L, at 2 µM
NCI-H929 [9] = assay: Downregulation of E2F1 protein expression in human NCI-H929 cells incubated at 0.3 to 3 micromol/L for 48 hrs by Western blot analysis; details: dose 0.3-3 µmol/L
OPM-2 [10] = assay: Synergistic activity against human OPM-2 cells assessed as combination index preincubated in presence of 1.25 uM UNC1999 for 72 hrs followed by compound addition at 2.5 uM incubated for 48 hrs by MTT assay; assay type: functional
MM1.S [11] = assay: Downregulation of EZH2 protein expression in human MM1.S cells at 0.3 to 5 micromol/L for 6 to 48 hrs by Western blot analysis; assay type: functional, cell-based; details: dose 0.3-5 µmol/L, time 6-48 hrs
How it was run: (§3)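 MM.1S and H929 cells exposed to TAS-117 at the indicated doses for 48 h, or to 5 μmol/L for the indicated times. Immunoblot with GAPDH, Akt and H3 as loading controls; EZH2 quantified relative to GAPDH.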

OPM-2/BTZ [12] = assay: Synergistic activity against human OPM-2/BTZ cells assessed as combination index preincubated in presence of 1.25 uM UNC1999 for 72 hrs followed by compound addition at 0.5 uM incubated for 48 hrs by MTT assay; assay type: functional
MM1.S [13] = assay: (§4) Synergistic activity against human MM.1S cells assessed as combination index […] at 0.125 uM incubated for 48 hrs by […]; assay type: functional; how it was run: as §1
OPM-2/BTZ [14] = assay: Synergistic activity against human OPM-2/BTZ cells assessed as combination index preincubated in presence of 2.5 uM UNC1999 for 72 hrs followed by compound addition at 0.5 uM incubated for 48 hrs by MTT assay; assay type: functional
NCI-H929 [15] = assay: Downregulation of CDK2 protein expression in human NCI-H929 cells incubated at 0.3 to 3 micromol/L for 48 hrs by Western blot analysis; assay type: functional, cell-based; details: dose 0.3-3 µmol/L
How it was run: (§5)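 MM.1S and H929 cells given TAS-117 at the indicated doses for 48 h. Protein levels assessed by immunoblot.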

NCI-H929 [16] = assay: Induction of apoptosis in human NCI-H929 cells assessed as necrotic cells at 5 micromol/L incubated for 48 hrs by annexin V/PI staining based flow cytometry (reference value: 2.61%); assay type: functional; details: dose 5 µmol/L, at 5 µM
NCI-H929 [17] = assay: Downregulation of EZH2 protein expression in human NCI-H929 cells at 0.3 to 5 micromol/L for 6 to 48 hrs by Western blot analysis; assay type: functional, cell-based; details: dose 0.3-5 µmol/L, time 6-48 hrs; how it was run: as §3
OPM-2/BTZ [18] = assay: Downregulation of cyclin D1 protein expression in human OPM-2/BTZ cells incubated at 0.3 to 3 micromol/L for 48 hrs by Western blot analysis; assay type: functional, cell-based; details: dose 0.3-3 µmol/L
OPM-2 [19] = assay: Effects on EZH2 mRNA expression in human OPM-2 cells at 3 micromol/L incubated for last 24 hrs by qRT-PCR analysis; assay type: functional, cell-based; details: dose 3.0 µmol/L
OPM-2/BTZ [20] = assay: Synergistic activity against human OPM-2/BTZ cells assessed as combination index preincubated in presence of 1.25 uM GSK126 for 72 hrs followed by compound addition at 1 uM incubated for 48 hrs by MTT assay; assay type: functional
MM1.S [21] = assay: Synergistic activity against human MM.1S cells assessed as combination index […] in presence of 1.25 uM UNC1999 […] at 0.25 uM incubated for 48 hrs by MTT assay; assay type: functional; how it was run: as §1
OPM-2/BTZ [22] = assay: Downregulation of CDK1 protein expression in human OPM-2/BTZ cells incubated at 0.3 to 3 micromol/L for 48 hrs by Western blot analysis; assay type: functional, cell-based; details: dose 0.3-3 µmol/L
MM1.S [23] = assay: Upregulation of EZH1 mRNA expression in human MM1.S cells at 0.03 to 3 micromo/L at 6 to 48 hrs by qRT-PCR analysis; assay type: functional, cell-based; details: dose 0.03-3 µmol/L, time 6-48 hrs
How it was run: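 EZH1 mRNA was measured by qRT-PCR in MM.1S and H929 cells. Dose series: cells were treated with graded TAS-117 for 24 h. Time course: cells were treated with 3 μmol/L for the indicated times. Fold change is after GAPDH normalization, relative to the untreated control. Data are SD of triplicates.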

OPM-2 [24] = assay: Synergistic activity against human OPM-2 cells assessed as combination index preincubated in presence of 1.25 uM GSK126 for 72 hrs followed by compound addition at 1.25 uM incubated for 48 hrs by MTT assay; assay type: functional
NCI-H929 [25] = assay: Downregulation of cyclin D1 protein expression in human NCI-H929 cells incubated at 0.3 to 3 micromol/L for 48 hrs by Western blot analysis; assay type: functional, cell-based; details: dose 0.3-3 µmol/L; how it was run: as §5
MM1.S [26] = assay: as §4; assay type: functional; how it was run: as §1; remark: listed apart in the source
NCI-H929 [27] = assay: Cytotoxicity against human NCI-H929 cells transduced with EZH1 assessed as enhanced sensitivity at 0.156 to 2.5 micromol/L 48 hrs by MTS assay; assay type: functional, cell-based; details: dose 0.156-2.5 µmol/L; how it was run: as §2
[28] = target: Serine/threonine-protein kinase AKT (Homo sapiens) (UniProt P31751+Q9Y243+P31749); assay: Inhibition of Akt phosphorylation in human NCI-H929 cells at 0.3 to 5 micromol/L for 6 to 48 hrs by Western blot analysis; assay type: cell-based; details: dose 0.3-5 µmol/L, time 6-48 hrs
How it was run: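 MM.1S and H929 cells were treated with graded doses for 48 h, or with 5 μmol/L for the stated times. Lysates were immunoblotted, with GAPDH, total Akt and H3 as loading controls.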

Sequence of Serine/threonine-protein kinase AKT (Homo sapiens) (P31749 whole entry, looked up): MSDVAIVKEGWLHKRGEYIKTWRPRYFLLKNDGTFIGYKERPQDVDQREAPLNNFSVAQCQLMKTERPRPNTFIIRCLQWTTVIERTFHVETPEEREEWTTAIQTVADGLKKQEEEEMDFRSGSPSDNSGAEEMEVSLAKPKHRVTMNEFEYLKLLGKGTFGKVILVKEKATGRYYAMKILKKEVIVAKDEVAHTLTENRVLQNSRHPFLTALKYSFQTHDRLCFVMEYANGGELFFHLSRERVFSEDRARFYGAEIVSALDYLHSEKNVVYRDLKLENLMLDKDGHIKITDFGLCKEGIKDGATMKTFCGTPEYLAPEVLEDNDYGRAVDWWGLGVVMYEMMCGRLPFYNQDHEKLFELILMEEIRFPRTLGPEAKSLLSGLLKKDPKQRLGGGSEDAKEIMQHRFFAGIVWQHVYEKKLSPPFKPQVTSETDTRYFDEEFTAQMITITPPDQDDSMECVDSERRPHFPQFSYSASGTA
Sequence of Serine/threonine-protein kinase AKT (Homo sapiens) (P31751 whole entry, looked up): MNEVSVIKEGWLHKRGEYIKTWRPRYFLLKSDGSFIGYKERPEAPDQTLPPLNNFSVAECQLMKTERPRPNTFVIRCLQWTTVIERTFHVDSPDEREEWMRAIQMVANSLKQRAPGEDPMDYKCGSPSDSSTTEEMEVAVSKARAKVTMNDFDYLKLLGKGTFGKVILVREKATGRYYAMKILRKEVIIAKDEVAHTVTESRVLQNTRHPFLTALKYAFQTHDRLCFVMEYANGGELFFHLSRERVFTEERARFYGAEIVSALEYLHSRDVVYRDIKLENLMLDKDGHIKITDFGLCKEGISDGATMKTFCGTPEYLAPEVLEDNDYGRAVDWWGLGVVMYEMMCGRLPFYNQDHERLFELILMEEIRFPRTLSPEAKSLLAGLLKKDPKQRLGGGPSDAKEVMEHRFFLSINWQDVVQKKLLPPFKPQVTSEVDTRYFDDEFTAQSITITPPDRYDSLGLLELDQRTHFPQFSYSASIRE
Sequence of Serine/threonine-protein kinase AKT (Homo sapiens) (Q9Y243 whole entry, looked up): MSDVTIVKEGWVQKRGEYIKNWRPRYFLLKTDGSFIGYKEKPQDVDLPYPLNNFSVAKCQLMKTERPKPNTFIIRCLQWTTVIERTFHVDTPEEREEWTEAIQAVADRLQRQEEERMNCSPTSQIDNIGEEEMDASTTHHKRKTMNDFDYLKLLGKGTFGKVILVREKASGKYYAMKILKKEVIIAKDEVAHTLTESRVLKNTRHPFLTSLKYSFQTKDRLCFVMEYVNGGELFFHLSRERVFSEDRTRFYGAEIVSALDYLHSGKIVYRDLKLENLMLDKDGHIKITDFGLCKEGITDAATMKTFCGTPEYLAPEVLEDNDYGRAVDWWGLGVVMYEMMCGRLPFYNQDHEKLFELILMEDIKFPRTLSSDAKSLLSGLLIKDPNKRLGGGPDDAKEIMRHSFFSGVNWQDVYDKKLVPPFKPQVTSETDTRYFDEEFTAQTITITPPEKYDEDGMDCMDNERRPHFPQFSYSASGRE

Structure (SMILES): C[C@]1(O)C[C@@](N)(c2ccc(-c3nc4n(c3-c3ccccc3)COc3ccncc3-4)cc2)C1 [PIFUSERTIB]
- CI (NCI-H929 [1]): 4.395
- Activity (MM1.S [2]): Active
- Activity (OPM-2/BTZ [3]): Active
- CI (OPM-2 [4]): 1.33
- CI (OPM-2 [5]): 6.9
- CI (OPM-2 [6]): 2.74
- Activity (MM1.S [7]): Active
- Activity (NCI-H929 [8]): 0.35%
- Activity (NCI-H929 [9]): Active
- CI (OPM-2 [10]): 1.51
- Activity (MM1.S [11]): Active
- CI (OPM-2/BTZ [12]): 0.74
- CI (MM1.S [13]): 1.08
- CI (OPM-2/BTZ [14]): 0.499
- Activity (NCI-H929 [15]): Active
- Activity (NCI-H929 [16]): 0.84%
- Activity (NCI-H929 [17]): Active
- Activity (OPM-2/BTZ [18]): Active
- Activity (OPM-2 [19]): inactive
- CI (OPM-2/BTZ [20]): 0.923
- CI (MM1.S [21]): 0.251
- Activity (OPM-2/BTZ [22]): Active
- Activity (MM1.S [23]): Dose-Dependent Effect
- CI (OPM-2 [24]): 1.29
- Activity (NCI-H929 [25]): Active
- CI (MM1.S [26]): 0.532
- Activity (NCI-H929 [27]): Active
- inhibition [28]: Active

Source: ChEMBL document CHEMBL5647697, “Akt inhibition synergizes with polycomb repressive complex 2 inhibition in the treatment of multiple myeloma” (2019)
